Test results taken from ChEMBL document CHEMBL2203082, “Thiorhodamines containing amide and thioamide functionality as inhibitors of the ATP-binding cassette drug transporter P-glycoprotein (ABCB1)” (Bioorg Med Chem, 2012).

Experiments:
[1] = Ratio of permeability from apical to basal side of MDCK2 cells expressing MDR1 assessed as fraction of mass extracted by methanol wash at 5 uM in presence of LSN 335984 to permeability from apical to basal side of MDCK2 cells expressing MDR1 assessed as fraction of mass extracted by methanol wash at 5 uM in absence of LSN 335984; type: ADME, cell-based, Canis lupus familiaris; conditions: dog, mdck-ii
Summary of the method: (§1)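 MDCKII-MDR1 cells on Transwell polycarbonate filters (50,000 cells cm−2), used day 6. 5 μM compound added to donor chamber (AB or BA). Donor and receiver sampled after 1 h at 37 °C with nutation. Cell-associated fraction taken by methanol extraction of monolayer after AB flux. Quantified by LC-MS/MS. ±SD.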

[2] = Permeability from apical to basal side of MDCK2 cells expressing MDR1 assessed as fraction of mass extracted by methanol wash at 5 uM after 1 hr by LC-MS/MS analysis in presence of LSN 335984; type: ADME, cell-based, Canis lupus familiaris; conditions: dog, mdck-ii; summary of the method: as §1
[3] = Permeability from apical to basal side of MDCK2 cells expressing MDR1 assessed as fraction of mass extracted by methanol wash at 5 uM after 1 hr by LC-MS/MS analysis; type: ADME, cell-based, Canis lupus familiaris; conditions: dog, mdck-ii; summary of the method: as §1
[4] = Ratio of permeability from basal to apical side of MDCK2 cells expressing MDR1 in absence of LSN 335984 to permeability from basal to apical side of MDCK2 cells expressing MDR1 in presence of LSN 335984; type: ADME, cell-based, Canis lupus familiaris; conditions: dog, mdck-ii; summary of the method: as §1
[5] = Permeability from basal to apical side of MDCK2 cells expressing MDR1 at 5 uM after 1 hr by LC-MS/MS analysis; type: ADME, cell-based, Canis lupus familiaris, MDCK-II; conditions: dog, MDCK-MDR1; read-out: permeability; summary of the method: as §1
[6] = Permeability from apical to basal side of MDCK2 cells expressing MDR1 at 5 uM after 1 hr by LC-MS/MS analysis; type: ADME, cell-based, Canis lupus familiaris, MDCK-II; conditions: dog, MDCK-MDR1; read-out: permeability; summary of the method: as §1
[7] = n-Octanol-water partition coefficient, log P of the compound at pH 7.4 by shake flask method; type: physicochemical
[8] = biological target: T1, ATP-dependent translocase ABCB1 (Homo sapiens, UniProt P08183); test: Inhibition of MDR1 transfected in MDCK2 cells assessed as inhibition of [3H]vinblastine efflux incubated for 30 mins prior to [3H]vinblastine addition by scintillation counting; type: cell-based, MDCK-II
Summary of the method: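 Transwell MDCKII-MDR1 monolayers on day 6, rinsed 10 min in DPBSH at 37 °C. Conditioned with compound at 1 × 10−10 to 1 × 10−5 M in BSA/DPBSH. [3H]-vinblastine added to the basolateral side. Apical buffer replaced every 10 min, and apical [3H] counted by scintillation. IC50 calculated from the curve.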

P-gp (MDR1, ABCB1) [9] = biological target: T2, P-gp (MDR1, ABCB1) (Homo sapiens, UniProt P08183); test: Inhibition of MDR1 transfected in MDCK2 cells assessed as increase in calcein AM uptake at 2.5*10^-5 M incubated for 30 mins prior to calcein AM influx measured after 20 mins by fluorimetric analysis relative to LSN 335984; type: cell-based, MDCK-II; conditions: dog, MDCK2 cells transfected with MDR1, probe calcein AM
Summary of the method: (§2)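 MDCKII-MDR1 cells (passage 16-42) seeded 40,000 cells/well, used day 4. Washed with DPBS plus 10−2 M Hepes pH 7.4, then incubated 30 min at 37 °C with compound in this buffer with 4.3 mg mL−1 BSA. Compound solution then replaced with one also holding 0.5 μg mL−1 calcein AM, 20 min more.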

P-gp (MDR1, ABCB1) [10] = biological target: T2, P-gp (MDR1, ABCB1); test: Inhibition of MDR1 transfected in MDCK2 cells assessed as increase in calcein AM uptake at 5*10^-6 M incubated for 30 mins prior to calcein AM influx measured after 20 mins by fluorimetric analysis relative to LSN 335984; type: cell-based, MDCK-II; conditions: dog, MDCK2 cells transfected with MDR1, probe calcein AM; summary of the method: as §2
[11] = biological target: T1, ATP-dependent translocase ABCB1; test: Inhibition of MDR1 transfected in MDCK2 cells assessed as increase in calcein AM uptake incubated for 30 mins prior to calcein AM influx measured after 20 mins by fluorimetric analysis; type: cell-based, MDCK-II
[12] = biological target: T1, ATP-dependent translocase ABCB1; test: Inhibition of human His10-tagged P-gp ATPase activity expressed in BHK cells assessed as verapamil-induced inorganic phosphate release incubated for 15 mins prior to verapamil addition by spectrophotometric analysis; type: cell-based
Summary of the method: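 P-gp-His10 stably expressed in BHK cells, Ni-chelate purified and mixed 1:1 with 10 mg/ml sheep brain phosphatidylethanolamine. Pre-incubated with compound 15 min at 20 °C. […] Released inorganic phosphate measured.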

[13] = biological target: P-gp (ABCB1) ATPase activity (Homo sapiens, UniProt P08183); test: Binding affinity to human His10-tagged P-gp expressed in BHK cells assessed as induction of ATPase activity measured as inorganic phosphate release by spectrophotometric analysis relative to control; type: cell-based; conditions: read-out: FC
P-gp (ABCB1) ATPase activity, sequence (P08183 whole entry): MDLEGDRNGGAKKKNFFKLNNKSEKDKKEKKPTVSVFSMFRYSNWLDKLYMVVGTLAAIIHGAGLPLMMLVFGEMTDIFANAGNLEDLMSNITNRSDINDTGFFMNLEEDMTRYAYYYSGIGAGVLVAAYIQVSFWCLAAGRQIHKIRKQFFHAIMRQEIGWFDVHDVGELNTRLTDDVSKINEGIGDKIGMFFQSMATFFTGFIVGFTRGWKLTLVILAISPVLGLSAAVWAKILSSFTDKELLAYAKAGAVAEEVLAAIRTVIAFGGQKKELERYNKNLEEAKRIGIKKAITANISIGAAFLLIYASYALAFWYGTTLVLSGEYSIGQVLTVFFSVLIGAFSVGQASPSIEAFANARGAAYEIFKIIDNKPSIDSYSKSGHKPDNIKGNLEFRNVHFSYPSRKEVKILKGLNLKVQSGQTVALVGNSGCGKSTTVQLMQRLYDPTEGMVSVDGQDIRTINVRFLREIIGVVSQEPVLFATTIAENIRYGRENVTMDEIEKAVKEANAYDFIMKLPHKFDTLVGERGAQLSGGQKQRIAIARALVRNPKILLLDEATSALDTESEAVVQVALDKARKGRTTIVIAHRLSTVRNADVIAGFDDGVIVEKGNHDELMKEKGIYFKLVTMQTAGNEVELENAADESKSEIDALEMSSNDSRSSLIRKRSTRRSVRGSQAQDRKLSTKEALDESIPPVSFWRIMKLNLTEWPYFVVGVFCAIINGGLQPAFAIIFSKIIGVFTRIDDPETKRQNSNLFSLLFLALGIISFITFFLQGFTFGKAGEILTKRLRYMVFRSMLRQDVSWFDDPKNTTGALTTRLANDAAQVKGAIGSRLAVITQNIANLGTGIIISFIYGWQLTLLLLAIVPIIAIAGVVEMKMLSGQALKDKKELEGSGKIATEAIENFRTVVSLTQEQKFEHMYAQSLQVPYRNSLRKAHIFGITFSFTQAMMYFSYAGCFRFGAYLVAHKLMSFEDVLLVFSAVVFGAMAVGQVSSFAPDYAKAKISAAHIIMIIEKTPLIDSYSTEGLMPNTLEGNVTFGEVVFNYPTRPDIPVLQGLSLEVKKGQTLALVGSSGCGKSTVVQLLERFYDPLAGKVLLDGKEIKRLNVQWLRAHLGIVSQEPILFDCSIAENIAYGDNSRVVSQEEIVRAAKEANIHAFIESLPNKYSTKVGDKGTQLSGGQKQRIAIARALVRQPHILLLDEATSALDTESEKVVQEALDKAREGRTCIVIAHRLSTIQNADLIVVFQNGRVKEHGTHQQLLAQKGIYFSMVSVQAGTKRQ

T1 sequence (P08183 whole entry): as above
T2 sequence (P08183 whole entry): as above

SMILES	Ratio [1]	permeability [2] [%]	permeability [3] [%]	Ratio [4]	Papp B→A at 1 h, 5 µM [5] [×10⁻⁶ cm/s]	Papp A→B at 1 h, 5 µM [6] [×10⁻⁶ cm/s]	logD [7]	IC50 [8] [µM]	inhibition at 20 min, 25 µM (P-gp (MDR1, ABCB1) [9]) [%]	inhibition at 20 min, 5 µM (P-gp (MDR1, ABCB1) [10]) [%]	IC50 [11] [µM]	IC50 [12] [nM]	fold induction [13]
CN1CCC(C)(C)c2cc3c(-c4ccc(C(=S)N5CCCCC5)s4)c4ccc(=[N+](C)C)cc-4sc3cc21.F[P-](F)(F)(F)(F)F	1.8	62	34	170	3.4	≤ 0.1	2.6	8.9	64	0	9.3	1700	< 2
C[N+](C)=c1ccc2c(-c3ccc(C(=S)N4CCCCC4)s3)c3cc4c5c(c3sc-2c1)CCCN5CCC4.F[P-](F)(F)(F)(F)F	–	64	31	–	8.3	≤ 0.1	–	–	41	0	–	–	–
CCN(CC)C(=S)c1ccc(-c2c3ccc(=[N+](C)C)cc-3sc3cc(N(C)C)ccc23)s1.F[P-](F)(F)(F)(F)F	5.1	56	11	41	21	≤ 0.1	1.2	–	3	0	14	–	12.1
CCN(CC)C(=O)c1ccc(-c2c3ccc(=[N+](C)C)cc-3sc3cc(N(C)C)ccc23)s1	–	–	–	–	–	–	1.2	–	–	–	–	–	–
CCN(CC)C(=S)c1ccc(-c2c3ccc(=[N+](C)C)cc-3sc3c4c5c(cc23)CCCN5CCC4)s1.F[P-](F)(F)(F)(F)F	1.8	45	25	24	6.5	≤ 0.1	1.7	–	41	0	9.6	–	4.6
CCN(CC)C(=O)c1ccc(-c2c3ccc(=[N+](C)C)cc-3sc3c4c5c(cc23)CCCN5CCC4)s1.F[P-](F)(F)(F)(F)F	4.8	28	5.8	12	21	≤ 0.1	1.9	–	41	0	10	–	5.6
C[N+](C)=c1ccc2c(-c3ccc(C(=O)N4CCCCC4)s3)c3cc4c5c(c3sc-2c1)CCCN5CCC4.F[P-](F)(F)(F)(F)F	6.1	42	6.9	27	22	≤ 0.1	1.4	–	41	0	56	–	4.1
CN(C)c1ccc2c(-c3ccc(C(=O)N4CCCCC4)s3)c3ccc(=[N+](C)C)cc-3sc2c1	–	–	–	–	–	–	1.5	–	–	–	–	–	–
CCN(CC)C(=S)c1ccc(-c2c3ccc(=[N+](C)C)cc-3sc3cc4c(cc23)C(C)(C)CCN4C)s1.F[P-](F)(F)(F)(F)F	1.2	64	52	69	6.9	≤ 0.1	2.7	8.7	64	0	8.8	–	4.3
CCN(CC)C(=O)c1ccc(-c2c3ccc(=[N+](C)C)cc-3sc3cc4c(cc23)C(C)(C)CCN4C)s1.F[P-](F)(F)(F)(F)F	3.3	33	10	14	37	≤ 0.1	1.4	8	64	0	7.1	–	4.7
CN1CCC(C)(C)c2cc3c(-c4ccc(C(=O)N5CCCCC5)s4)c4ccc(=[N+](C)C)cc-4sc3cc21.F[P-](F)(F)(F)(F)F	5.2	45	8.6	31	23	≤ 0.1	1.7	5.6	64	0	13	1100	< 2
